An excerpt weighted towards active compounds, which were near 1.9% of everything screened.
PP1 counter = blocks human PP1-alpha phosphatase, a PP5 counter-screen. P62136. purified PP1alpha, OMFP fluorescence. inhibition, % at 6.7 µM. hit rate 0.9% among 320,000;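 active = inhibition above the mean inhibition of all tested compounds plus 3 SD, computed separately for each screening campaign, cut at about 15% in these data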
Target sequence (P62136 whole entry, looked up): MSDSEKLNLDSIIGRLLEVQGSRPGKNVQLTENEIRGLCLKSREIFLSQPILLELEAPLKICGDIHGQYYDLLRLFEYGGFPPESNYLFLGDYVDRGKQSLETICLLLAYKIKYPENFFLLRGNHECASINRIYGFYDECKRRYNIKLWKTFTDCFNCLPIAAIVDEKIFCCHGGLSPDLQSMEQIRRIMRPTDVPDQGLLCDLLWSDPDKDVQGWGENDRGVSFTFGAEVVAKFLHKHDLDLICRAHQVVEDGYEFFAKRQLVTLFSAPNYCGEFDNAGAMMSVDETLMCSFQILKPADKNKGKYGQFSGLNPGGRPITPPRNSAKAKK
HCV core dimer = HCV core protein dimerization inhibition; TR-FRET GST/Flag-core106 dimerization, 1536-well; inhibition, % at 5 µM; hit rate 0.33% among 300,000;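 active = inhibition above the mean of all tested compounds plus 3 SD, set per screening campaign, cut at about 45% in these data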
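test system = GST/Flag-tagged HCV core106 proteins | probe or stimulus = Eu donor and XL665 acceptor anti-tag antibodies | times = compound-protein-antibody incubation 4 h at 22.5 °C | signal = TR-FRET, excitation 340 nm, emission 617 and 671 nm | measure = percent inhibition of core106 dimerization signal | controls = wells lacking GST-core106 and wells with excess unlabelled core106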
EBNA-1 inh = blocks EBNA-1 binding to DNA. EBNA-1 DNA binding, fluorescence polarization. inhibition, % at 14.8 µM. hit rate 0.34% among 300,000; in the data active = inhibition above about 28%
ZTA DNA inh = counter-screen for EBNA-1 inhibitors: inhibitors of Epstein-Barr virus ZTA; hit rate 0.15% among 320,000; ZTA-DNA binding, fluorescence polarization; inhibition, % at 11 µM; P03206; in the data active = inhibition above about 33%
Target sequence (P03206 whole entry, looked up): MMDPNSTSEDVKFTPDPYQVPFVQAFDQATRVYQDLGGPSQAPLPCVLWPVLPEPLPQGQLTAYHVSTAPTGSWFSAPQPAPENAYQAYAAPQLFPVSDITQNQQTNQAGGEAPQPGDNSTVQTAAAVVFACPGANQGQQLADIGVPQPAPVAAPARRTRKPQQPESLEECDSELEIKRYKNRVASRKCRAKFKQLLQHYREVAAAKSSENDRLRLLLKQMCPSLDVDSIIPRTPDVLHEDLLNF
HCV NS3 hel inh = blocks Hepatitis C virus NS3 helicase unwinding. inhibition, % at 10.9 µM. hit rate 0.56% among 290,000. NS3 helicase DNA unwinding, Cy5 molecular beacon fluorescence;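 active = inhibition above the mean of all tested compounds plus 3 SD, set per campaign, cut at about 35% in these data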;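 also: 0% = DMSO wells and 100% = thioflavine S control wells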
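Test system: hepatitis C virus NS3 helicase domain fragment enzyme. Also added: annealed dual-labelled DNA beacon duplex, ATP-started. Timing: 60 min unwinding reaction at 25 °C after ATP addition. Technique: Cy5 fluorescence. Measure: % inhibition of unwinding.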
NS3 helicase cf = confirmation of Hepatitis C virus NS3 helicase inhibitors; hit rate 31% among 1,600; inhibition, % at 10.9 µM; NS3 helicase DNA unwinding, Cy5 molecular beacon fluorescence; shares compounds with HCV NS3 hel inh;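 active = inhibition above the mean of all tested compounds plus 3 SD, cutoff set per campaign, cut at about 36% in these data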
FID counter trip = counter-screen for HCV NS3 helicase inhibitors: DNA intercalator displacement; shares compounds with HCV NS3 hel inh; DNA fluorescent intercalator displacement, fluorescence; inhibition, % at 7.9 µM; hit rate 4% among 1,600; AID 1945; in the data active = inhibition above about 37%;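 also: 0% = vehicle and 100% = reference compound; higher means more displacement of ethidium bromide from the DNA hairpin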
FID counter DR = DNA intercalator displacement in dose response. fluorescent intercalator displacement from DNA, fluorescence. 120 tested, under 10 active. IC50, µM. shares compounds with HCV NS3 hel inh; call rule not given here
Active calls of the source: *; nt = not tested or not shown.

SMILES	PP1 counter	HCV core dimer	EBNA-1 inh	ZTA DNA inh	HCV NS3 hel inh	NS3 helicase cf	FID counter trip	others
O=C(c1ccco1)[C@@H]1[C@@H]2C(=O)N(c3ccc(F)cc3)C(=O)[C@@H]2C2c3ccccc3C=CN21 (stereo not given in full)	0	-1	-3	5	43*	3	12
Cc1ccc(NC(=O)c2cc(NC(=O)c3ccccc3C(=O)O)ccc2N2CCCCC2)cc1	3	24	2	-9	46*	75*	-6
COc1ccc(N2CCN(C(=O)COC(=O)CNC(=O)c3ccccc3)CC2)cc1	2	-2	6	-2	-4	nt	nt
CC(C)C(=O)Nc1ccc(-c2nnc(-c3ccccc3)o2)cc1	nt	nt	nt	nt	1	nt	nt
Cc1cc(F)ccc1S(=O)(=O)Nc1ccc(O)c(Sc2ncn[nH]2)c1	0	4	2	-1	-2	nt	nt
CCOc1cc(/C=N/n2cnnc2)ccc1OCC(=O)Nc1ccccc1OC	1	-1	-6	1	7	nt	nt
CCOc1ccc(NC(=O)Cn2cncc2-c2ccc([N+](=O)[O-])cc2)cc1	5	-3	-4	5	17	nt	nt
Clc1cccc(C2Nc3cccc4cccc(c34)N2)c1Cl	8	1	-8	-2	49*	-11	11
CCCOc1ccc(C2C(C(=O)c3ccc(C)o3)=C(O)C(=O)N2Cc2ccco2)cc1OCC (stereo not given)	35*	23	-4	12	37*	55*	-38	FID counter DR=>79
CCOC(=O)C1(C)C=C(Nc2ccc(O)cc2)C(=O)N1c1ccc(O)cc1 (stereo not given)	1	-15	-15	-21	38*	-10	14
N/C(CC(=O)Nc1cc(C(F)(F)F)ccc1Cl)=N\O	3	-12	-4	-10	19	-4	8
CC1=CN2C(=N)/C(=C/c3ccc([N+](=O)[O-])o3)C(=O)N=C2S1	7	-2	9	15	51*	53*	12	FID counter DR=>79
CC(C)S(=O)(=O)c1cnc(-c2ccccn2)nc1N	-4	1	8	-2	-1	nt	nt
O=C(O)/C=C/c1cn(Cc2ccccc2)nc1-c1ccccc1	10	-4	-7	-3	-2	nt	nt
COc1ccc2oc(C(=O)OCC(=O)NCCN3C(=O)CSC3=O)c(C)c2c1	-3	-1	-12	-16	5	nt	nt
O=C(O)c1ccccc1/C=N/NC(=O)c1cc(-c2ccco2)nc2ccccc12	8	41	-5	2	42*	68*	-21	FID counter DR=>79
O=C(NC(=S)NCc1nc2ccccc2[nH]1)c1ccccc1F	4	1	-4	-12	6	nt	nt
O=C1/C(=C/c2cccs2)CCC/C1=C\c1cccs1	4	39	6	12	72*	-3	1
COc1cc(C2C3=C(CCCC3=O)Nc3[nH]n(-c4ccccc4)c(=O)c32)ccc1OC(C)=O (stereo not given)	-2	-9	10	10	-9	nt	nt
N=c1c(S(=O)(=O)c2ccccc2)cc2c(=O)n3ccccc3nc2n1Cc1ccco1	12	87*	3	-16	37*	-4	26
O=c1ccc(N=Nc2ccccc2)ccc1O	8	-14	3	1	51*	48*	-2	FID counter DR=>79
COc1ccc(/C(O)=C2/C(=O)C(=O)N(c3ccccn3)C2c2ccc(C(C)C)cc2)cc1 (stereo not given)	nt	nt	nt	nt	39*	85*	-13	FID counter DR=>79
O=c1c2ccccc2nc2n1CCCCC2	4	-8	-11	-7	3	nt	nt
COc1c(-c2ccc(O)cc2)oc2cc(O)cc(O)c2c1=O	7	-6	-8	7	nt	nt	nt
CCN1CCN(C(=O)N(c2ccccc2)c2ccccc2)CC1	-2	-7	1	-15	2	nt	nt
SMILES	PP1 counter	HCV core dimer	EBNA-1 inh	ZTA DNA inh	HCV NS3 hel inh	NS3 helicase cf	FID counter trip	others
CCOC(=O)[C@H]1[C@H]2COc3ccc(Cl)cc3[C@@H]2N2C(=O)c3ccccc3NC(=O)[C@@]12C	10	2	-10	-2	nt	nt	nt
Cc1cc(C)c2c(c1)NC(C(=O)O)C1CC=CC21 (stereo not given)	13	39	-3	11	44*	98*	-7	FID counter DR=>79
Cc1cc(N2C(=O)C(O)=C(C(=O)c3cc4ccccc4o3)C2c2ccc(Br)cc2)no1 (stereo not given)	26*	-6	7	-8	42*	122*	0
COc1ccc(/C=C2/SC(=S)N(Cc3ccccc3)C2=O)cc1O	nt	nt	nt	nt	-4	nt	nt
CC(C)c1ccc(C2c3[nH]c4ccccc4c3C[C@H]3C(=O)N(c4ccccc4C(=O)N4CCC(C(=O)O)CC4)C(=O)N23)cc1 (stereo not given in full)	3	11	8	18	-39	nt	nt
Cc1ccc(-n2c(SCC(=O)O)nc3sc4c(c3c2=O)C(C)CCC4)cc1 (stereo not given)	10	-9	-5	2	55*	66*	-15
Cc1nc2nc(N)nc(OCc3ccccc3)c2nc1C	-4	3	-14	-5	nt	nt	nt
CCCOc1ccc(-c2nc(SCc3ccccc3)[nH]c(=O)c2C#N)cc1OC	0	22	17	11	36*	91*	-14	FID counter DR=>79
COC(=O)c1c(NC(=O)C2CCCCC2)sc2c1CC(C)(C)NC2(C)C	-4	14	10	0	-59	nt	nt
N#CC1=C(N)Oc2ccc3ccc(O)cc3c2C1c1ccsc1 (stereo not given)	nt	nt	nt	nt	53*	-11	-57
COc1cccc(NC(=S)NC(=O)/C=C/c2ccco2)c1	7	26	5	-7	27	nt	nt
CCOc1ccccc1N1CCN(c2nc(N)c(C#N)c(CC#N)c2C#N)CC1	3	11	-4	-7	36*	-18	-10
Clc1cc(Cl)cc(C2=NC(Cc3ccccc3)CO2)c1 (stereo not given)	-3	1	2	-2	nt	nt	nt
O=C(O)c1cc(-c2ccc(/C=c3\sc4nc5ccc(Br)cc5n4c3=O)o2)ccc1Cl	11	-46	-1	-1	38*	73*	9
CCOC(=O)N1CCN(C(=O)Cn2nc(C)n3nc(-c4ccc(CC)cc4)cc3c2=O)CC1	-4	11	6	6	4	nt	nt
CCCCCC/C(C)=C1/SC(=S)NC1=O	1	6	16	10	40*	12	0
Cc1ccccc1NC1c2ccccc2C(=O)N1Cc1ccco1 (stereo not given)	1	4	5	11	41*	-1	-4
COc1ccc(N(CC(=O)NCCC2=CCCCC2)S(=O)(=O)c2c(C)[nH]c(=O)[nH]c2=O)cc1	-1	5	4	16	37*	-20	-32
Cn1cnnc1SCC(=O)Nc1cc(S(=O)(=O)N2CCCCC2)ccc1Cl	0	-4	-3	-3	-7	nt	nt
Cn1ncc([N+](=O)[O-])c1C(=O)N1CCCCCC1	nt	nt	nt	nt	6	nt	nt

Screening results (PubChem)
